# In the library only some 2.7% were active in any assay of this set; here they are far more common.
# Wee1 degr inh: inhibitors of human Wee1 degradation; P30291; HeLa Luc-Wee1K328M stability, luciferase luminescence; 100% = proteasome inhibitor MG132 effect; reporter increase, % at 5 µM; 220,000 tested, 1.2% active; AID 1321;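 active = activation above the mean of all tested compounds plus 3 SD, set per screening run, cut at about 8.8% in these data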;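 also: cells exposed to compound for 20 h before luminescence read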
# 14-3-3 Bad PPI: disrupts binding of bovine 14-3-3 zeta to phospho-Bad peptide | P63103 | TR-FRET 14-3-3zeta/Dy647-pBad peptide displacement, 1 h | inhibition, % at 21.7 µM | 220,000 tested, 0.71% active | AID 781;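 active = inhibition above about 70%, limit read from the data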
# Target sequence (P63103 whole entry, looked up): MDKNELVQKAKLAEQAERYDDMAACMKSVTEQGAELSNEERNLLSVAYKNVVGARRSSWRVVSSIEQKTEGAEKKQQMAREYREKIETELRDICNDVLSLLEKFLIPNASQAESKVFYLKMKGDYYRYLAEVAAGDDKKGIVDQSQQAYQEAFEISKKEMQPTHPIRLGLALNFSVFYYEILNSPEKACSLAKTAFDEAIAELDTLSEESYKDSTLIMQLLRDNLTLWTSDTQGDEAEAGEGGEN
# TbHK1 inh: blocks Trypanosoma brucei hexokinase 1 activity. recombinant TbHK1, G6PDH-coupled NADH A340. inhibition, % at 10 µM. 220,000 tested, 0.11% active;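 active = inhibition of 50% or more in the single-dose primary screen; inactive = inhibition below 50%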
# MDM2 E3 inh: blocks human Mdm2 ubiquitin ligase activity. Q00987. cell-based MDM2 ubiquitination luciferase reporter, 2 h; 0 = plate control, 100 = twice control, blank-subtracted. signal enhancement, % at 5 µM. 210,000 tested, 0.11% active. AID 1230;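 active = signal enhancement of 30% or more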;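 also: luminescence tracks abundance of the self-degrading MDM2-luciferase fusion protein; higher signal means inhibition of MDM2 E3 ligase activity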
#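 Buffer or medium: Cells held in DMEM | Assay system: Stable mammalian line carrying autodegrading MDM2–luciferase fusion reporter | Quantity: 2000 cells/well | Times: 4 h settle plus 2 h compound, 37 °C | Doses: One concentration, 5 µM, with 0.2% DMSO | Technique: Luminescence with SteadyLite reagent, 15 min at room temperature | Benchmarks: Plate controls and plate blanks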
# Hck-Nef inh: human Hck-Nef kinase inhibition | P08631 | Recombinant Hck-YEEI plus Nef, Z-Lyte FRET kinase assay | inhibition, % at 20 µM | 220,000 tested, 0.68% active | AID 463187;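 active = Hck-Nef kinase inhibition above about 50%, limit read from the data; inactive = inhibition below that limit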
# Wee1 degr conf: human Wee1 degradation inhibition, confirmation. shares compounds with Wee1 degr inh. HeLa Luc-Wee1K328M degradation, luminescence; vehicle 0%, proteasome-blocked wells 100%. activation, % at 5 µM. 1,100 tested, 4% active; in the data active = activation above about 8.9%
# G6PDH counter: counter-screen for TbHK1 inhibitors: Leuconostoc G6PDH inhibition | shares compounds with TbHK1 inh | purified G6PDH, NADH absorbance, 1 h | inhibition, % at 10 µM | 210 tested, 7% active;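 active = at least 50% inhibition in the glucose-6-phosphate dehydrogenase coupled counterscreen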
# TbHK1 rescreen: T. brucei hexokinase 1 inhibition, rescreen. inhibition, % at 10 µM. recombinant TbHK1, G6PDH-coupled NADH A340 absorbance. shares compounds with TbHK1 inh. 210 tested, 10% active;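 active = inhibition of at least 50% in both of the two screening runs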
# Numbers stand for hits; . = inactive; / = no result given.
SMILES,Wee1 degr inh,14-3-3 Bad PPI,TbHK1 inh,MDM2 E3 inh,Hck-Nef inh,Wee1 degr conf,others
O=C(CSc1nc(-c2ccncc2)nn1CC(=O)N1CCCCC1)NC1CCCC1,.,.,.,.,.,/,
CCC(C)Sc1nc2c(c(=O)[nH]c(=O)n2C)n1C (stereo not given),.,/,50,.,.,/,G6PDH counter=.;TbHK1 rescreen=.
O=C(C[n+]1ccc(C(=O)N/N=C/c2ccc(Cl)cc2Cl)cc1)c1ccccc1,13,.,.,.,.,.,
O=C1CC(C(=O)NCc2ccccc2)C2(CCCC2)O1 (stereo not given),.,.,55,.,.,/,G6PDH counter=.;TbHK1 rescreen=.
O=c1cc(C(F)(F)F)oc2c1ccc1ccccc12,.,.,.,.,.,/,
CCOc1cc(-c2c(C#N)c(=O)[nH]c3c2c(C)nn3-c2ccc(F)cc2)ccc1O,.,.,.,.,.,/,
O=C(Oc1ccc(=O)n(-c2ccccc2)n1)c1ccc(F)cc1,.,.,.,.,.,/,
CC(=O)Nc1ccc(/C=N/Nc2nc3ccccc3s2)cc1,12.7,.,.,.,.,10.1,
Cc1c(NC(=O)C(C)OC(=O)C23CC4CC(CC(Br)(C4)C2)C3)c(=O)n(-c2ccccc2)n1C (stereo not given),.,.,.,.,.,/,
C/C(=N\NC(=O)c1nc2ccccn2c1C)c1ccc2c(c1)OCO2,12,.,.,.,.,.,
C(=N\Nc1nc2ccccc2s1)/c1cccs1,14.4,.,.,.,.,.,
Cn1c(=O)[nH]c(=O)c2c1nc(N1CCCCC1)n2CCOc1ccccc1,.,.,55,.,.,/,G6PDH counter=.;TbHK1 rescreen=.
Cn1nc(-c2ccc(Cl)cc2)nc2c(=O)n(C)c(=O)nc1-2,.,.,79,.,.,/,G6PDH counter=66;TbHK1 rescreen=57
Cc1ccc(Nc2cc(C)nn2-c2nc(C)cc(=O)[nH]2)cc1,129,.,.,.,.,123,
Cc1cccc(CCNC(=O)COc2cc(=O)n(C)c3ccccc23)c1,11,.,.,.,.,.,
CC1=C(C(=O)OCC2CCCO2)C(c2ccc(Cl)cc2)NC(=O)N1 (stereo not given),12,.,.,.,.,.,
CC(C)c1cc(C(=O)N2CCCC(CCC(=O)NCc3ccccc3F)C2)n(C)n1 (stereo not given),.,.,.,.,.,/,
CCCC(=O)c1cc(F)c(N2CCOCC2)cc1C,.,.,.,.,.,/,
Cc1ccc(S(=O)(=O)N2CCCCC2)cc1C(=O)Nc1cccnc1,18,.,.,.,.,.,
CCCc1nn(C)c(C(=O)Nc2cccc(Cl)c2)c1Cl,.,.,.,.,.,/,
O=C(CN1N=C(c2ccccc2)CCC1=O)NCc1ccccc1,.,.,.,.,.,/,
Cc1cc(S(=O)(=O)N(Cc2ccc3c(c2)OCO3)CC2CCCO2)ccc1-n1cnnn1 (stereo not given),.,.,.,.,.,/,
Fc1ccc(CSc2ccc(-c3ccco3)nn2)cc1,12,.,.,.,.,.,
CCc1nc(C)cc2c1sc1ccccc12,25,.,.,.,.,.,
O=C(Nc1cc(S(=O)(=O)N2CCCC2)ccc1OCC(F)(F)F)c1ccccc1F,13,.,.,.,.,.,
SMILES,Wee1 degr inh,14-3-3 Bad PPI,TbHK1 inh,MDM2 E3 inh,Hck-Nef inh,Wee1 degr conf,others
C#CC1(NC(=O)NC(C)C)CCCCC1,.,.,.,.,.,/,
C[C@@H]1NC(=O)c2cc([N+](=O)[O-])cc(I)c2OCC[C@@H](C(=O)NC(CC(=O)O)C(N)=O)NC(=O)[C@H](CCC(=O)O)NC1=O (stereo not given in full),.,.,.,/,.,/,
O=S(=O)(Cc1ccccc1Cl)CC(O)COc1ccccc1Cl (stereo not given),.,.,53,.,.,/,G6PDH counter=.;TbHK1 rescreen=.
COc1ccc(N2C(=O)CS/C2=N\C(=S)Nc2ccccc2)cc1,.,.,.,.,.,/,
COc1ccc(NC(=O)c2nn(C34CC5CC(CC(C5)C3)C4)cc2[N+](=O)[O-])cc1,11,.,.,.,.,.,
Cc1ncoc1C(=O)Nc1ncc([N+](=O)[O-])s1,14,.,.,.,.,.,
Cc1cc(C)n(-c2ccc(C(=O)Nc3cc(C(F)(F)F)ccc3N3CCOCC3)cc2)n1,13,.,.,.,.,.,
Cc1nnc(NC(=O)c2cc3n(n2)C(C(F)(F)F)CC(C2CC2)N3)s1 (stereo not given),.,.,.,.,.,/,
CN(C)C(=S)N=Nc1[nH]c2ccccc2c1O,11,.,.,.,.,.,
O=C(CCc1nnc(-c2ccc(-c3ccccc3)cc2)o1)N1CCCCC1,.,.,.,.,.,/,
COc1ccc(S(=O)(=O)N2CCN(CC(=O)Nc3ccc(F)c(F)c3)CC2)cc1,12,.,.,.,.,.,
CCN(CC)C(=O)CSCc1cnn(-c2ccccc2)c1-n1cccc1,16,.,.,.,.,.,
CCCCCCn1c(N2CCN(c3cccc(Cl)c3)CC2)nc2c1c(=O)[nH]c(=O)n2C,.,.,59,.,.,/,G6PDH counter=.;TbHK1 rescreen=.
CN(C)CCCNc1oc(-c2ccccc2)nc1C#N,14,.,.,.,.,.,
Cc1ncsc1C(=O)N1N=C2/C(=C/c3ccccc3)CCCC2C1c1ccccc1 (stereo not given),.,.,.,.,.,/,
O=C(Nc1nc2ccccc2[nH]1)c1cccs1,12,.,.,.,.,.,
CN(C)C(=S)NC(=O)C12CC3(C)CC(C)(CC(C)(C3)C1)C2,10.9,.,.,.,.,.,
COc1cc(NC(=O)c2ccnc(N)c2)cc(C(=O)Nc2cccc(C(F)(F)F)c2)c1,/,.,.,.,.,/,
O=C(O)CC(c1cccc([N+](=O)[O-])c1)N1Cc2ccccc2C1=O (stereo not given),.,.,.,.,.,/,
C/C(=N\NC(=O)c1ccc(N/N=C(\C)c2ccc(O)cc2)cc1)c1ccc(O)cc1,.,.,.,.,.,/,
Cc1ccc(NC(=S)N/N=C/c2cccn2Cc2ccccc2F)cc1,19,.,.,/,.,.,
CCCCCC[n+]1c(-c2ccccc2)csc1Nc1ccccc1,.,.,.,.,.,/,
CCN1C(=O)/C(=C/c2nc3ccccc3c(=O)n2-c2ccc(C)cc2)c2ccccc21,.,.,.,.,.,/,
O=C(COC(=O)C1CCN(S(=O)(=O)c2ccccc2)CC1)NC(=O)c1ccc(OC(F)F)cc1,.,.,.,.,.,/,
Cc1ccc(C(=O)N[C@@H](C)CN2C3=NC[C@H](C)N3C[C@H]2Cc2ccc(O)cc2)cc1Br,/,.,.,.,.,/,
Cc1ccc(NCCCCO)cc1C,.,.,.,.,.,/,
Cc1ccc(Nc2cc(C)nn2-c2nc(C)cc(C)n2)cc1,.,.,.,.,.,/,
CC(O)C(NS(=O)(=O)c1ccc(Cl)cc1)C(=O)OCC(=O)Nc1cccnc1Cl (stereo not given),20,.,.,.,.,.,

# Bioassay records from PubChem.
